# Data as given in ChEMBL document CHEMBL5620424, “Design, synthesis and evaluation of novel 2-phenyl-3-(1H-pyrazol-4-yl)pyridine positive allosteric modulators for the M4 mAChR” (Eur J Med Chem, 2023).
# Legend:
# [1] = target: T1, Muscarinic acetylcholine receptor M4 (Homo sapiens) (UniProt P08173); test: […] human M4 mAChR expressed in Flp-In-CHO cells co-expressing CAMYEL biosensor assessed as change in baseline response at 10 uM incubated for 5 mins by BRET assay relative to control; format: cell-based
# T1 sequence (whole entry): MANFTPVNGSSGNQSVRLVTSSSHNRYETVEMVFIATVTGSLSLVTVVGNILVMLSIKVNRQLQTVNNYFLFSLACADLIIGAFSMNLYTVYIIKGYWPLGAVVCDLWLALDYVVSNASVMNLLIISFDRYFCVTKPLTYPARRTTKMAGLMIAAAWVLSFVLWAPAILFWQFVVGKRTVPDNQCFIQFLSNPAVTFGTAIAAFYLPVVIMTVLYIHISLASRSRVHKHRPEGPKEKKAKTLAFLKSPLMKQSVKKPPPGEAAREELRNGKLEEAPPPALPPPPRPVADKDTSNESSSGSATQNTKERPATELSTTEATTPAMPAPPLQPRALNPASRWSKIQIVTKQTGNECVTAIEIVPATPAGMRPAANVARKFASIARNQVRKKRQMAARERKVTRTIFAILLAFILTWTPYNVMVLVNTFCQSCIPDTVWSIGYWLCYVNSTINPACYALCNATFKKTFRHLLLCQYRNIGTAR
# Method in brief: (§1)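 FlpInCHO cells stably expressing human M4 mAChR, transiently transfected with CAMYEL cAMP BRET biosensor (60 ng/well, PEI), assayed 48 h later in HBSS pH 7.4. Full ACh concentration-response curve alone or with modulator at 1 or 10 μM, co-added with coelenterazine h (5 μM), 5 min, 37 °C. Three-parameter logistic fit; ACh curve values subtracted from ACh+modulator values. Δbaseline and ΔEmax given as % of maximal ACh response without modulator. 4 experiments in duplicate, SEM pooled.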
# [2] = target: T1, Muscarinic acetylcholine receptor M4 (Homo sapiens); test: Displacement of 3[H]-NMS from human M4 mAChR expressed in Flp-In-CHO cells assessed as binding constant incubated for 6 hrs by microbeta2 plate reader assay; format: cell-based; conditions: filed as positive allosteric modulator
# Method in brief: (§2)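 Intact FlpInCHO-hM4 cells, 20,000/well grown overnight, in HBSS pH 7.4 with [3H]-NMS 0.5 nM, ACh (0.01 μM–10 mM) and modulator (0.1–10 μM), shaken 6 h at room temperature. Washed with ice-cold 0.9% NaCl, then scintillation counting. Nonspecific binding defined with 10 μM atropine. pKB and log α(ACh) from global fit to allosteric ternary complex model, with log α′(NMS) fixed at –3 under strong negative cooperativity. 4–5 experiments in duplicate.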
# [3] = target: T1, Muscarinic acetylcholine receptor M4 (Homo sapiens); test: Displacement of 3[H]-NMS from human M4 mAChR expressed in Flp-In-CHO cells assessed as binding co-operativity (log alpha) incubated for 6 hrs in presence of ACh by microbeta2 plate reader assay; format: cell-based; conditions: filed as positive allosteric modulator; method in brief: as §2
# [4] = target: T1, Muscarinic acetylcholine receptor M4 (Homo sapiens); test: Positive allosteric modulation at human M4 mAChR expressed in Flp-In-CHO cells co-expressing CAMYEL biosensor assessed as change in maximum ACh-mediated response at 10 uM incubated for 5 mins by BRET assay relative to control; format: cell-based; method in brief: as §1
# [5] = target: T1, Muscarinic acetylcholine receptor M4 (Homo sapiens); test: Positive allosteric modulation at Rluc-tagged human M4 mAChR expressed in Flp-In-CHO cells co-expressing eYFP-tagged beta-arrestin 2 assessed as ACh-mediated beta-arrestin 2 recruitment co-operativity (log alpha beta) incubated for 5 mins by luminometry; format: cell-based; conditions: filed as positive allosteric modulator
# Method in brief: (§3)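 FlpInCHO cells co-transfected with human M4-Rluc8 (20 ng/well) and β-arrestin-2-eYFP (80 ng/well) using PEI, assayed after 48 h. Coelenterazine h (5 μM) preincubated 5 min, then ACh plus modulator ranges for 5 min at 37 °C; BRET at 475/535 nm. Fit to simplified operational model with slope 1 and KB fixed from binding. 4–5 experiments in duplicate.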
# [6] = target: T1, Muscarinic acetylcholine receptor M4 (Homo sapiens); test: Positive allosteric modulation at Rluc-tagged human M4 mAChR expressed in Flp-In-CHO cells co-expressing eYFP-tagged beta-arrestin 2 assessed as efficacy of ACh-mediated beta-arrestin 2 recruitment (log tau B) incubated for 5 mins by luminometry; format: cell-based; conditions: filed as positive allosteric modulator; method in brief: as §3
# [7] = target: T1, Muscarinic acetylcholine receptor M4 (Homo sapiens); test: Positive allosteric modulation at human M4 mAChR expressed in Flp-In-CHO cells co-expressing CAMYEL biosensor assessed as ACh-mediated cAMP signalling co-operativity (log alpha beta) incubated for 5 mins by BRET assay; format: functional, cell-based; conditions: filed as positive allosteric modulator
# Method in brief: (§4)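 CAMYEL-transfected FlpInCHO-hM4 cells (48 h post-transfection) given ACh and modulator concentration ranges in full interaction design, 5 min at 37 °C; BRET read with coelenterazine h. Fit to complete operational model of allosterism and agonism with ACh KA and modulator KB fixed from binding assays. Gives log τB and log αβ. 4–5 experiments in duplicate.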
# [8] = target: T1, Muscarinic acetylcholine receptor M4 (Homo sapiens); test: Positive allosteric modulation at human M4 mAChR expressed in Flp-In-CHO cells co-expressing CAMYEL biosensor assessed as change in ACh-mediated response incubated for 5 mins by BRET assay; format: cell-based; conditions: filed as positive allosteric modulator; method in brief: as §1
# [9] = target: T1, Muscarinic acetylcholine receptor M4 (Homo sapiens); test: Positive allosteric modulation at human M4 mAChR expressed in Flp-In-CHO cells co-expressing CAMYEL biosensor assessed as efficacy of ACh-mediated cAMP signalling (log tau B) incubated for 5 mins by BRET assay; format: functional, cell-based; conditions: filed as positive allosteric modulator; method in brief: as §4
# [10] = filed as positive allosteric modulator
SMILES,Activity [1] [%],pKb [2],log(activity) [3],"Emax [4, 10] [%]",log(activity) [5],log(activity) [6],log(activity) [7],deltapEC50 [8],log(activity) [9],Emax [4] [%],"Activity [1, 10] [%]"
Cc1ccc(-c2ccc3c(c2)C(=O)N(C)C3)c(-c2cnn(CC3CCOCC3)c2)n1,4.76,–,–,–,–,–,–,0.58,–,3.58,–
CN1Cc2ccc(-c3nccnc3-c3cnn(CC4CCCC4)c3)cc2C1=O,–,4.55,1.41,–,0.94,0.07,1.81,-0.34,-0.74,35.1,48.5
CN1Cc2ccc(-c3ncccc3-c3cnn(CC4CCCC4)c3)cc2C1=O,13,5.33,2.18,41.6,2.09,0.51,2.47,0.88,-0.81,–,–
Cc1ccc(-c2cnn(CC3CCOCC3)c2)c(-c2ccc3c(c2)C(=O)N(C)C3)n1,–,–,–,47.1,–,–,–,1.16,–,–,86.7
Cc1ccc(-c2cnn(C)c2)c(-c2ccc3c(c2)C(=O)N(C)C3)n1,13.7,–,–,–,–,–,–,0.57,–,27,–
CN1Cc2ccc(-c3cnccc3-c3cnn(CC4CCCC4)c3)cc2C1=O,–,–,–,56.8,–,–,–,0.17,–,–,47.2
Cc1ccc(-c2cnn(Cc3ccccc3)c2)c(-c2ccc3c(c2)C(=O)N(C)C3)n1,–,–,–,63.8,–,–,–,1.87,–,–,77.1
Cc1ccc(-c2cn(CC3CCCC3)nn2)c(-c2ccc3c(c2)C(=O)N(C)C3)n1,20,–,–,–,–,–,–,1.07,–,11.8,–
Cc1ccc(-c2cnn(CC3CCN(C(=O)OC(C)(C)C)CC3)c2)c(-c2ccc3c(c2)C(=O)N(C)C3)n1,5.53,–,–,52.5,–,–,–,0.6,–,–,–
Cc1ccc(-c2cnn(CC3CCCC3)c2)c(-c2ccc(N)cc2)n1,–,–,–,80.6,–,–,–,1.31,–,–,88.1
Cc1ccc(-c2cnn(CC3CCCC3)c2)c(-c2ccccc2)n1,32.1,4.68,1.98,–,1.87,0.87,2.46,1.15,0.04,21.8,–
Cc1ccc(-c2cnn(CC3CCCC3)c2)c(-c2ccc3c(c2)C(=O)NC3)n1,–,–,–,73.3,–,–,–,2.57,–,–,89.7

# Results, then the molecule that gave them:
Activity [1] [%],pKb [2],log(activity) [3],"Emax [4, 10] [%]",log(activity) [5],log(activity) [6],log(activity) [7],deltapEC50 [8],log(activity) [9],Emax [4] [%],"Activity [1, 10] [%]",SMILES
33.2,4.49,1.47,97.7,1.06,-0.83,2.03,0.25,-0.58,–,–,Cc1ccc(-c2cnn(CC3CCCC3)c2)c(-c2cccc(C(=O)N(C)C)c2)n1
18.6,–,–,–,–,–,–,1.24,–,39,–,Cc1ccc(-c2cnn(CC3CCCC3)c2)c(-c2ccc3c(c2)NC(=O)C3)n1
24.5,–,–,–,–,–,–,1.06,–,13.9,–,Cc1ccc(-n2cc(CC3CCCC3)nn2)c(-c2ccc3c(c2)C(=O)N(C)C3)n1
–,–,–,61.3,–,–,–,1.99,–,–,78.2,CNC(=O)c1cccc(-c2nc(C)ccc2-c2cnn(CC3CCCC3)c2)c1
–,–,–,57.7,–,–,–,1.63,–,–,52.2,CC(=O)Nc1cccc(-c2nc(C)ccc2-c2cnn(CC3CCCC3)c2)c1
–,5.84,1.95,69.6,1.29,0.64,2.22,1.64,-0.54,–,102,Cc1ccc(-c2cnn(CC3CC3)c2)c(-c2ccc3c(c2)C(=O)N(C)C3)n1
–,–,–,66.6,–,–,–,1.49,–,–,90.6,CN1Cc2ccc(-c3ccncc3-c3cnn(CC4CCCC4)c3)cc2C1=O
6.49,–,–,–,–,–,–,0.63,–,25.6,–,CN1Cc2ccc(-c3ccccc3-c3cnn(CC4CCCC4)c3)cc2C1=O
–,–,–,53.5,–,–,–,1.35,–,–,51.7,Cc1ccc(-c2cnn(CC3CCCC3)c2)c(-c2cccc(N)c2)n1
–,–,–,65.6,–,–,–,1.33,–,–,77.3,Cc1ccc(-c2cnn(CC3CCCC3)c2)c(-c2cccc(C(N)=O)c2)n1
–,6.11,1.92,63.9,1.1,0.56,2.01,0.73,-0.88,–,106,Cc1ccc(-c2cnn(CC3CCCCC3)c2)c(-c2ccc3c(c2)C(=O)N(C)C3)n1
–,–,–,50.5,–,–,–,2.11,–,–,83.3,CCCN1Cc2ccc(-c3nc(C)ccc3-c3cnn(CC4CCCC4)c3)cc2C1=O
–,–,–,74,–,–,–,1.05,–,–,124,Cc1ccc(-c2cnn(CC3CCC3)c2)c(-c2ccc3c(c2)C(=O)N(C)C3)n1
–,–,–,84.8,–,–,–,1.36,–,–,108,Cc1ccc(-c2cnn(CC(C)C)c2)c(-c2ccc3c(c2)C(=O)N(C)C3)n1
